Source: ChEMBL document CHEMBL1141414, “Inhibitors of bacterial cystathionine beta-lyase: leads for new antimicrobial agents and probes of enzyme structure and function” (J Med Chem, 2007)
Converted amounts (≈) assume the structure as drawn.

Tests used:
Escherichia coli [1] = test: Antibacterial activity against Escherichia coli ATCC 25922 in absence of methionine; assay type: functional
Candida albicans = test: Antifungal activity against Candida albicans ATCC 90028; assay type: functional
[2] = biological target: T1, Cystathionine beta-lyase MetC (Escherichia coli K-12, UniProt P06721); test: Inhibition of Escherichia coli CBL
T1 sequence (P06721 whole entry): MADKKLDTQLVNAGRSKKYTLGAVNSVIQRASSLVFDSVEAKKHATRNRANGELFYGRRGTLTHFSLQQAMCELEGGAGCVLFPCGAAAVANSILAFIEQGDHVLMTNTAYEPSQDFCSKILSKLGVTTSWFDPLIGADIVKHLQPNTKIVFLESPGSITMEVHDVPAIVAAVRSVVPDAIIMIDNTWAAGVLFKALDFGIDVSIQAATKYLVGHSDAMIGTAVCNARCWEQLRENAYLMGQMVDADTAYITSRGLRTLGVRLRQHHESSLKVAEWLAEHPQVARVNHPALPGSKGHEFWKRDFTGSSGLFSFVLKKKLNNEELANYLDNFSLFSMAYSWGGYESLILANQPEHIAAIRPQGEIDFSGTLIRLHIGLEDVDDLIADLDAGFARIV
Outline: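 Purified E. coli CBL (24 nM) in 50 mM TAPS pH 8.5 with 1 mM DTNB, preincubated 10 min at room temperature with inhibitor in DMSO (5% final). Reaction started with 100 µM cystathionine; homocysteine formation followed at 412 nm for 4 min, rate taken from 30-200 s slope. IC50 fitted as a four-parameter logistic from 12 concentrations, triplicate.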

Escherichia coli [3] = test: Antibacterial activity against Escherichia coli ATCC 25922 in presence of methionine; assay type: functional

Row | SMILES | MIC (Escherichia coli [1]) | MIC (Candida albicans) | IC50 [2] | MIC (Escherichia coli [3])
1 | NNC(=O)CNC(=O)c1cc(N)cc(N)c1 | 128 µg/mL (≈ 573 µM) | > 128 µg/mL | 82 µM | 128 µg/mL
2 | NNS(=O)(=O)c1cccc2c(N)cccc12 | – | – | 6 µM | –
3 | O=C(CSc1nccc(-c2cccs2)n1)c1cc(-c2ccc(Cl)c(Cl)c2)no1 | > 128 µg/mL | > 128 µg/mL | 2.7 µM | > 128 µg/mL
4 | NNS(=O)(=O)c1ccc(Cl)c(Cl)c1 | – | – | 1.8 µM | –
5 | O=C(OCc1ccccc1Br)c1cc([N+](=O)[O-])cc2c1-c1ccc([N+](=O)[O-])cc1/C2=N/O | 64 µg/mL (≈ 128 µM) | > 128 µg/mL | 0.53 µM | 64 µg/mL
6 | Cc1ccc2nc(-c3ccc(NC(=O)c4ccc(Cl)cc4)cc3)sc2c1 | > 128 µg/mL | > 128 µg/mL | 200 µM | > 128 µg/mL
7 | CC(=O)NCc1ccc(S(=O)(=O)NN)cc1 | 64 µg/mL (≈ 263 µM) | > 128 µg/mL | 34 µM | 64 µg/mL
8 | NNS(=O)(=O)c1ccc(Cl)s1 | – | – | 6.9 µM | –
9 | COc1cccc(OC)c1C(=O)NCC(=O)NN | > 128 µg/mL | > 128 µg/mL | 60 µM | > 128 µg/mL
10 | Cc1ccccc1NC(=O)C(C(F)(F)F)C(F)(F)F | 32 µg/mL (≈ 112 µM) | 16 µg/mL (≈ 56.1 µM) | 0.28 µM | 64 µg/mL
11 | NNC(=O)CNC(=O)c1ccc([N+](=O)[O-])cc1 | 32 µg/mL (≈ 134 µM) | > 128 µg/mL | 25 µM | 64 µg/mL
12 | NNC(=O)CNC(=O)c1cccc(C(F)(F)F)c1 | > 128 µg/mL | > 128 µg/mL | 37 µM | > 128 µg/mL
13 | NNS(=O)(=O)c1ccc(-c2ccccn2)s1 | 32 µg/mL (≈ 125 µM) | > 128 µg/mL | 3.4 µM | 32 µg/mL
14 | NNC(=O)CNC(=O)c1cc2ccccc2cc1N | > 128 µg/mL | > 128 µg/mL | 560 µM | > 128 µg/mL

Results, then the molecule that gave them:

Row | MIC (Escherichia coli [1]) | MIC (Candida albicans) | IC50 [2] | MIC (Escherichia coli [3]) | SMILES
15 | 16 µg/mL (≈ 67.2 µM) | 128 µg/mL (≈ 537 µM) | 4.5 µM | 16 µg/mL | NNC(=O)CNC(=O)c1ccccc1[N+](=O)[O-]
16 | > 128 µg/mL | > 128 µg/mL | 0.079 µM | > 128 µg/mL | NNC(=O)CNC(=O)c1ccccc1C(F)(F)F
17 | 128 µg/mL (≈ 490 µM) | > 128 µg/mL | 15 µM | 128 µg/mL | NNC(=O)CNC(=O)c1ccc(C(F)(F)F)cc1
18 | – | – | 9 µM | – | N#CC(C#N)=C1c2cc(S(=O)(=O)Oc3ccccc3)cc([N+](=O)[O-])c2-c2c1cc(S(=O)(=O)Oc1ccccc1)cc2[N+](=O)[O-]
19 | – | – | 500 µM | – | NNC(=O)CNC(=O)Cc1cccc2ccccc12
20 | 128 µg/mL (≈ 452 µM) | > 128 µg/mL | 5.9 µM | 128 µg/mL | NNC(=O)CNC(=O)c1cc([N+](=O)[O-])cc([N+](=O)[O-])c1
21 | > 128 µg/mL | > 128 µg/mL | 16 µM | > 128 µg/mL | Cc1ccc2nc(-c3ccc(NC(=O)Nc4ccc(Cl)cc4)cc3)sc2c1
22 | > 128 µg/mL | > 128 µg/mL | 0.65 µM | > 128 µg/mL | COc1c(F)c(F)cc(C(=O)NCC(=O)NN)c1F
23 | 32 µg/mL (≈ 172 µM) | 128 µg/mL (≈ 687 µM) | 2.2 µM | 64 µg/mL | Cc1ccc(S(=O)(=O)NN)cc1
